Published values collected from several papers.
Protocols differ between the studies behind these lines.
ABCB1: ATP-dependent translocase ABCB1 (ABCB1, Homo sapiens, UniProt P08183)
HDAC8: Histone deacetylase 8 (HDAC8, Homo sapiens, UniProt Q9BY41)
SLC47A2: Multidrug and toxin extrusion protein 2 (SLC47A2, Homo sapiens, UniProt Q86VL8)
PTPN7: Tyrosine-protein phosphatase non-receptor type 7 (PTPN7, Homo sapiens, UniProt P35236)
KAT2B: Histone acetyltransferase KAT2B (KAT2B, Homo sapiens, UniProt Q92831)
ALOX5: Polyunsaturated fatty acid 5-lipoxygenase (ALOX5, Homo sapiens, UniProt P09917)
BCKDK: Branched-chain alpha-ketoacid dehydrogenase kinase (BCKDK, Homo sapiens, UniProt O14874)
murD: UDP-N-acetylmuramoylalanine--D-glutamate ligase (murD, Escherichia coli K-12, UniProt P14900)
HDAC1: Histone deacetylase 1 (HDAC1, Homo sapiens, UniProt Q13547)
PDE8A: High affinity cAMP-specific and IBMX-insensitive 3',5'-cyclic phosphodiesterase 8A (PDE8A, Homo sapiens, UniProt O60658)

Structure (SMILES)	target	assay	test system	conditions	IC50
C=CC(=O)Nc1cc(Nc2nccc(Nc3cc(Cl)c(F)cc3C(C)(C)O)n2)c(OC)cc1N1CC[C@@H](N(C)C)C1	Cytochrome P450 2A6 (CYP2A6, Homo sapiens, UniProt P11509)	enzyme activity, inhibitor	human, liver microsomes	–	> 30 µM
CC(C)=CCC[C@@]1(C)C(CC[C@H]2[C@]3(C)CC[C@H](O)C(C)(C)O[C@H]3CC[C@@]2(C)O)=C(C)CC[C@H]1O	ABCB1	transporter efflux, inhibitor, fluorescence	KB-V1	10 min	20 to 50 µM
O=c1c(O)c(-c2ccc(O)cc2)oc2cc(O)cc(O)c12	HDAC8	enzyme activity, inhibitor	–	–	7.8 µM
N[C@@H](CC(=O)N1CCN(C(c2ccc(F)cc2)c2ccc(F)cc2)CC1)C(=O)N1Cc2ccccc2C1	Dipeptidyl peptidase 8 (Homo sapiens, UniProt Q6V1X1)	enzyme activity, inhibitor	–	–	0.128 µM
CCS(=O)(=O)N1CC(CC#N)(n2cc(-c3ncnc4[nH]ccc34)cn2)C1	SLC47A2	transporter uptake, inhibitor, radiometric	–	2 min	13.7 µM
O=C(O)c1cc(O)c2c(c1)[C@H]([C@H]1c3cc(C(=O)O)cc(O)c3C(=O)c3c(O[C@@H]4O[C@H](CO)[C@@H](O)[C@H](O)[C@H]4O)cccc31)c1cccc(O[C@@H]3O[C@H](CO)[C@@H](O)[C@H](O)[C@H]3O)c1C2=O	PTPN7	enzyme activity, inhibitor, fluorescence	–	–	1 µM
CNC(=O)c1cc2c(Oc3ccc(NC(=O)C4(C(=O)Nc5ccc(F)cc5)CC4)cc3)ccnc2cc1OC	Ephrin type-A receptor 8 (EPHA8, Homo sapiens, UniProt P29322)	enzyme activity, inhibitor, radiometric	–	–	0.034 µM
CCCCCCCCCCCCCCCc1cccc(O)c1C(=O)O	KAT2B	enzyme activity, inhibitor, radiometric	–	–	> 200 µM
C=C(C)[C@@H]1CCC(C)=C[C@H]1c1c(O)cc(CCCCC)cc1O	ALOX5	enzyme activity in cells, inhibitor	–	–	> 10 µM
Cc1nccc2c1c(=O)n(C)c1cc(OC[C@@H](N)CC(C)C)c(C#N)cc21	Mu-type opioid receptor (OPRM1, Homo sapiens, UniProt P35372)	cell-free assay	–	–	> 30 µM
CCCc1nc2c(n1Cc1ccc(-c3ccccc3-c3nnn[nH]3)cc1)C(=O)CCCC2	BCKDK	enzyme activity, inhibitor	–	–	0.68 µM
O=C(Nc1ccc(C=NNS(=O)(=O)c2ccc3ccccc3c2)cc1)c1ccccc1[N+](=O)[O-]	murD	enzyme activity, inhibitor, absorbance	–	–	45 µM
Cc1ccc(C(=O)Nc2ccc(S(=O)(=O)O)c3cc(S(=O)(=O)O)cc(S(=O)(=O)O)c23)cc1NC(=O)c1cccc(NC(=O)Nc2cccc(C(=O)Nc3cc(C(=O)Nc4ccc(S(=O)(=O)O)c5cc(S(=O)(=O)O)cc(S(=O)(=O)O)c45)ccc3C)c2)c1	PTPN7	enzyme activity, inhibitor, fluorescence	–	–	30 µM
O=C(NO)c1ccc(NC(=O)C2(c3ccc(F)cc3)CCCC2)c(F)c1	HDAC1	enzyme activity, inhibitor	–	–	0.204 µM
O=[N+]([O-])c1ccc(S(=O)(=O)Oc2ccccc2C=NNS(=O)(=O)c2ccc3ccccc3c2)cc1	murD	enzyme activity, inhibitor, absorbance	–	–	74 µM
CCCCCc1cc(O)c(C/C=C(\C)CCC=C(C)C)c(O)c1	ALOX5	enzyme activity in cells, inhibitor	–	–	2 µM
O=C(Nc1ccccc1C=NNS(=O)(=O)c1ccc2ccccc2c1)c1ccc([N+](=O)[O-])cc1	murD	enzyme activity, inhibitor, absorbance	–	–	43 µM

Structure (SMILES)	target	assay	test system	conditions	IC50
CSc1ccc(/C=C2/C(C)=C(CC(=O)O)c3cc(F)ccc32)cc1	PDE8A	enzyme activity, inhibitor	–	–	> 100 µM
O=C1NC(=O)/C(=C/c2ccc(OCCNc3nc4c(cnn4C4CCCC4)c(=O)[nH]3)c(F)c2)S1	PDE8A	enzyme activity, inhibitor	–	–	0.199 µM
CCOc1nc2cccc(C(=O)O)c2n1Cc1ccc(-c2ccccc2-c2nnn[nH]2)cc1	BCKDK	enzyme activity, inhibitor	–	–	4.28 µM
CC/C=C\C/C=C\C/C=C\C/C=C\C/C=C\CCCC(=O)O	DNA polymerase subunit gamma-1 (POLG, Homo sapiens, UniProt P54098)	enzyme activity, inhibitor	–	–	23.9 µM
CSCC[C@H](NC(=O)[C@H](Cc1c[nH]c2ccccc12)NC(=O)CNC(=O)[C@H](Cc1ccc(O)cc1)NC(=O)[C@H](C)NC(=O)[C@@H](CCC(=O)O)NC(=O)CN1CCN(CC(=O)O)CCN(CC(=O)O)CCN(CC(=O)O)CC1)C(=O)N[C@@H](CC(=O)O)C(=O)N[C@@H](Cc1cccc2ccccc12)C(N)=O	Gastrin/cholecystokinin type B receptor (Rattus norvegicus, UniProt P30553)	ligand displacement, radioligand	–	–	0.00192 µM
CCN(CC)CCNC(=O)c1c(C)[nH]c(/C=C2\C(=O)Nc3ccc(F)cc32)c1C	ABCB1	transporter efflux, inhibitor	LLC-PK1	1 h	6.7 µM
Cc1ccc(-c2cc(-c3ccc(-c4ccc(C(=O)O)cc4)[nH]3)nc3c(C(C)C)cccc23)cc1	Retinoic acid receptor gamma (RARG, Homo sapiens, UniProt P13631)	reporter gene, antagonist	–	–	> 3.3 µM
CN1CCN(c2ccc(Nc3ncc4cc(C#N)c(=O)n(C5CCCC5)c4n3)cc2)CC1	TGF-beta receptor type-2 (TGFBR2, Homo sapiens, UniProt P37173)	enzyme activity, inhibitor	–	–	0.123 µM
CCCC[C@H](NC(=O)[C@H](C)c1c(C)[nH]c2ccc(O)cc12)c1ncc(-c2cc3ccccc3nc2OC)[nH]1	HDAC1	enzyme activity, inhibitor	–	–	0.04 µM
C=C(C)[C@@H]1CCC(C)=C[C@H]1c1c(O)cc(CCC)cc1O	ALOX5	enzyme activity in cells, inhibitor	–	–	7.6 µM
C[C@@H]1CCO[C@H]2Cn3cc(C(=O)NCc4ccc(F)cc4F)c(=O)c(O)c3C(=O)N12	SLC47A2	transporter uptake, inhibitor, radiometric	HEK293	5 min, pH 8.5	24.8 µM
NC(=O)c1ccc[n+]([C@@H]2O[C@H](COP(=O)([O-])OP(=O)(O)OC[C@H]3O[C@@H](n4cnc5c(N)ncnc54)[C@H](O)[C@@H]3O)[C@@H](O)[C@H]2O)c1	Protein mono-ADP-ribosyltransferase PARP10 (PARP10, Homo sapiens, UniProt Q53GL7)	enzyme activity, inhibitor	–	–	456 µM
CCn1ncc2c1-c1cnc(N)c(c1)O[C@H](C)c1cc(F)ccc1-c1nn(C)nc1C2	Ephrin type-A receptor 6 (EPHA6, Homo sapiens, UniProt Q9UF33)	enzyme activity, inhibitor, radiometric	–	–	0.116 µM
CCCCc1nc(Cl)c(CO)n1Cc1ccc(-c2ccccc2-c2nn[nH]n2)cc1	BCKDK	enzyme activity, inhibitor	–	–	19.8 µM
O=c1cc(-c2ccc(O)c(O)c2)oc2cc(O)cc(O)c12	HDAC8	enzyme activity, inhibitor	–	–	6.91 µM
CCCCC(=O)N(Cc1ccc(-c2ccccc2-c2nnn[nH]2)cc1)[C@H](C(=O)O)C(C)C	BCKDK	enzyme activity, inhibitor	–	–	1.67 µM
COc1ccc(S(=O)(=O)ON=C2C=C(C)C(=O)C(C)=C2)cc1	KAT2B	enzyme activity, inhibitor, radiometric	–	–	34.7 µM
